Activity calls are given as the source filed them. The calls are words filed in the database; no cut-off is given here.

The subject of data set [1] is CCRF-CEM. As to the kind of experiment: Cytotoxicity against human CEM cells after 72 hrs. Format: functional, cell-based. Put shortly:
(§1)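 Compounds tested over a range of concentrations on cells in RPMI 1640 medium at 37 °C for 72 h. IC50 taken as the concentration inhibiting cell growth by 50%.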

A short description of data set [2]: Cytotoxicity against human Molt4/C8 cells after 72 hrs. Format: functional, cell-based. As to conditions: MOLT-4, 72 h. Put shortly: as §1
Data set [3] has as its system L1210. Nature of the data set: Cytotoxicity against mouse L1210 cells after 48 hrs. Format: functional, cell-based. As to conditions: L1210, 48 h. The procedure, abridged:
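Murine L1210 lymphoid leukemia cells exposed to graded compound concentrations in RPMI 1640 at 37 °C for 48 h. IC50 is the concentration giving 50% growth inhibition.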

The nature of data set [4]: Lipophilicity, log P of the compound. In kind it is physicochemical. As to conditions: calculated. Put shortly: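 Calculated logP, generated with the JME molecular editor rather than measured.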
Data set [5] deals with Liver. Nature of the data set: Stimulation of respiration in rat liver mitochondria. In kind it is functional. The procedure, abridged: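 Liver mitochondria isolated from rats anesthetized with isoflurane and decapitated. Oxygen consumption measured by polarography. Compound tested at 10 μM, with a DMSO solvent control (4 μL). Differences judged against standard deviations.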

For orientation: IC50 means the concentration at which inhibition is half-maximal. A high value points to weaker potency. For orientation: logP means a log measure of how a compound divides between an organic and an aqueous phase. `Cc1ccc(/C=C2\CCC/C(=C\c3ccc([N+](=O)[O-])cc3)C2=O)cc1`: the IC50 in data set [1] amounted to 8.53 µM; in data set [2], 8.44 µM; in data set [3] it was 8.16 µM. For the same compound, the logP in data set [4] was 5.38.
The corresponding values for `O=C1/C(=C/c2ccccc2)CCC/C1=C\c1ccc([N+](=O)[O-])cc1` are 9.32 µM, 8.35 µM, 9.8 µM and 4.93.
Consider `O=C1CCCC/C1=C\c1ccc([N+](=O)[O-])cc1`, for which the results for the IC50 in data set [1], in data set [2] and in data set [3] were 19.3 µM, 13.9 µM and 46.5 µM, respectively.
Regarding `O=C1/C(=C/c2ccc(F)cc2)CCC/C1=C\c1cccc([N+](=O)[O-])c1`, the IC50 is 5.05 µM in data set [1], 5.12 µM in data set [2] and 16.3 µM in data set [3]. Also, the logP in data set [4] was 5.06.
`COc1cc(/C=C2\CCC/C(=C\c3cccc([N+](=O)[O-])c3)C2=O)cc(OC)c1OC`: the values for the IC50 in data set [1], in data set [2] and in data set [3] were 45.2 µM, 44 µM and 42.2 µM, respectively. In addition, the logP in data set [4] is 4.53.
The corresponding values for `O=C1/C(=C/c2ccc(Cl)cc2)CCC/C1=C\c1ccc([N+](=O)[O-])cc1` are 8.18 µM, 9.12 µM, 9.41 µM and 5.61.
Take `COc1cc(/C=C2\CCC/C(=C\c3ccc([N+](=O)[O-])cc3)C2=O)cc(OC)c1OC`: the IC50 in data set [1] was determined as 4.61 µM; in data set [2], 6.42 µM; in data set [3] it was 6.97 µM. Besides, in data set [4], the logP is 4.56. Moreover, the result in data set [5] was Active.
As to `O=C1CCCC/C1=C\c1cccc([N+](=O)[O-])c1`, the IC50 in data set [1] is 8.12 µM; in data set [2] it was 8.28 µM; in data set [3], 50.1 µM.
As for `O=C1/C(=C/c2ccc(Cl)cc2)CCC/C1=C\c1cccc([N+](=O)[O-])c1`, the values for the IC50 in data set [1], in data set [2] and in data set [3] were 1.75 µM, 2.02 µM and 9.16 µM, respectively. The lipophilicity (logP) in data set [4] was 5.58.
Consider `CN(C)c1ccc(/C=C2\CCC/C(=C\c3cccc([N+](=O)[O-])c3)C2=O)cc1`, for which the values for the IC50 in data set [1], in data set [2] and in data set [3] were 11.7 µM, 10.9 µM and 156 µM, respectively. The logP in data set [4] was 5.01.
As for `O=C1/C(=C/c2ccc(F)cc2)CCC/C1=C\c1ccccc1[N+](=O)[O-]`, the IC50 turned out to be 1.51 µM in data set [1], 1.87 µM in data set [2] and 8.4 µM in data set [3]. In addition, in data set [4], the logP was 4.86.
For the compound `O=C1/C(=C/c2ccccc2)CCC/C1=C\c1cccc([N+](=O)[O-])c1`, the IC50 was found to be 2.29 µM in data set [1], 1.7 µM in data set [2] and 9.44 µM in data set [3]. In addition, the logP in data set [4] is 4.9.
For the compound `O=C1/C(=C/c2ccc(Cl)cc2)CCC/C1=C\c1ccccc1[N+](=O)[O-]`, the IC50 in data set [1] was 1.75 µM; in data set [2], 3.86 µM; in data set [3] it was 9.38 µM. In addition, the logP in data set [4] was 5.38.
Take `COc1cc(/C=C2\CCC/C(=C\c3ccccc3[N+](=O)[O-])C2=O)cc(OC)c1OC`: the values for the IC50 in data set [1], in data set [2] and in data set [3] were 0.402 µM, 0.702 µM and 1.52 µM, respectively. For the same compound, the logP in data set [4] was 4.33. Moreover, the outcome in data set [5] was Active.
In the case of `CN(C)c1ccc(/C=C2\CCC/C(=C\c3ccccc3[N+](=O)[O-])C2=O)cc1`, the IC50 amounted to 168 µM in data set [1], 122 µM in data set [2] and 164 µM in data set [3]. Moreover, the logP in data set [4] is 4.8.
As to `O=C1/C(=C/c2ccc(F)cc2)CCC/C1=C\c1ccc([N+](=O)[O-])cc1`, the figures for the IC50 in data set [1], in data set [2] and in data set [3] were 18.6 µM, 17.1 µM and 26.8 µM, respectively. Moreover, the logP in data set [4] was 5.08.
The corresponding values for `COc1ccc(/C=C2\CCC/C(=C\c3ccc([N+](=O)[O-])cc3)C2=O)cc1` are 250 µM, 300 µM, 240 µM and 4.98.
In the case of `Cc1ccc(/C=C2\CCC/C(=C\c3cccc([N+](=O)[O-])c3)C2=O)cc1`, the IC50 in data set [1] stood at 10.1 µM; in data set [2] it was 9.53 µM; in data set [3], 41.8 µM. In addition, the logP in data set [4] is 5.35.
Consider `O=C1CCCC/C1=C\c1ccccc1[N+](=O)[O-]`, for which the IC50 in data set [1] is 36.4 µM; in data set [2], 33.3 µM; in data set [3], 23.8 µM.
On to `COc1ccc(/C=C2\CCC/C(=C\c3cccc([N+](=O)[O-])c3)C2=O)cc1`, for which the IC50 was determined as 8.22 µM in data set [1], 7.98 µM in data set [2] and 29.5 µM in data set [3]. Further, the logP in data set [4] is 4.96.
Take `Cc1ccc(/C=C2\CCC/C(=C\c3ccccc3[N+](=O)[O-])C2=O)cc1`: the IC50 was 6.09 µM in data set [1], 7.52 µM in data set [2] and 7.77 µM in data set [3]. Besides, in data set [4], the logP is 5.15.
The matching figures for `O=C1/C(=C/c2ccccc2)CCC/C1=C\c1ccccc1[N+](=O)[O-]`: 0.925 µM, 1.48 µM, 4.84 µM and 4.7.
In the case of `CN(C)c1ccc(/C=C2\CCC/C(=C\c3ccc([N+](=O)[O-])cc3)C2=O)cc1`, the IC50 in data set [1], in data set [2] and in data set [3] was over 500 µM throughout. Moreover, in data set [4], the logP is 5.03.
As for `COc1ccc(/C=C2\CCC/C(=C\c3ccccc3[N+](=O)[O-])C2=O)cc1`, the IC50 in data set [1] was 7.45 µM; in data set [2] it was 8.9 µM; in data set [3] it was 42.4 µM. Also, the logP in data set [4] is 4.76.
